Test results: ChEMBL document CHEMBL3616378 (J Med Chem, 2015)
pEC50, pIC50, pKi: −log10 of the molar value.

How the values were obtained:
[1] = target: T1, Metabotropic glutamate receptor 3 (Homo sapiens, UniProt Q14832); assay: Displacement of [3H]-459477 from human recombinant mGlu3 receptor expressed in AV12 cells after 90 mins by liquid scintillation counting; type: cell-based
[2] = target: T2, Metabotropic glutamate receptor 2 (Homo sapiens, UniProt Q14416); assay: Antagonist activity at human recombinant mGlu2 receptor expressed in AV12 cells assessed as inhibition of glutamate-stimulated Ca2+ mobilization after 1 hr by FLIPR assay; type: functional, cell-based
Method in brief: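 AV12 cells stably co-expressing rat EAAT1, Gα15 and human mGlu2 (Bmax 1.35 pmol/mg), plated 85K/well 24 h ahead in medium with 250 µM L-glutamine. Compounds were dissolved from 10 mM stocks in 0.1N NaOH and run as 10-point 3-fold series. Fluo-3 AM Ca2+ transients were read by FLIPR. Read-out was % inhibition of the EC90 glutamate response, with relative IC50 from a four-parameter logistic fit.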

[3] = target: T2, Metabotropic glutamate receptor 2; assay: Displacement of [3H]-459477 from human recombinant mGlu2 receptor expressed in AV12 cells after 90 mins by liquid scintillation counting; type: cell-based
[4] = target: T1, Metabotropic glutamate receptor 3; assay: Agonist activity at human recombinant mGlu3 receptor expressed in AV12 cells assessed as stimulation of Ca2+ mobilization after 1.5 hrs by FLIPR assay; type: functional, cell-based
[5] = target: T1, Metabotropic glutamate receptor 3; assay: Antagonist activity at human recombinant mGlu3 receptor expressed in AV12 cells assessed as reversal of DCG-4-inhibited, forskolin-stimulated cAMP production after 1 hr by fluorescence assay; type: functional, cell-based
[6] = target: T2, Metabotropic glutamate receptor 2; assay: Agonist activity at human recombinant mGlu2 receptor expressed in AV12 cells assessed as stimulation of Ca2+ mobilization after 1 hr by FLIPR assay; type: functional, cell-based
[7] = target: T1, Metabotropic glutamate receptor 3; assay: Antagonist activity at human recombinant mGlu3 receptor expressed in AV12 cells assessed as inhibition of glutamate-stimulated Ca2+ mobilization after 1.5 hrs by FLIPR assay; type: functional, cell-based
[8] = target: T1, Metabotropic glutamate receptor 3; assay: Agonist activity at human recombinant mGlu3 receptor expressed in AV12 cells assessed as inhibition of forskolin-stimulated cAMP production after 1 hr by fluorescence assay; type: functional, cell-based
[9] = target: T2, Metabotropic glutamate receptor 2; assay: Antagonist activity at human recombinant mGlu2 receptor expressed in AV12 cells assessed as reversal of DCG-4-inhibited, forskolin-stimulated cAMP production after 1 hr by fluorescence assay; type: functional, cell-based
[10] = target: T2, Metabotropic glutamate receptor 2; assay: Agonist activity at human recombinant mGlu2 receptor expressed in AV12 cells assessed as inhibition of forskolin-stimulated cAMP production after 20 min by fluorescence assay
[11] = target: Metabotropic glutamate receptor 3 (Homo sapiens, UniProt Q14832, Q306L); assay: Agonist activity at human recombinant mGlu3 receptor Q306L mutant expressed in AV12 cells assessed as stimulation of Ca2+ mobilization after 1 hr by FLIPR assay; type: functional, cell-based
[12] = target: Metabotropic glutamate receptor 3 (Homo sapiens, UniProt Q14832, D279E/Q306L); assay: Agonist activity at human recombinant mGlu3 receptor D279E and Q306L mutant expressed in AV12 cells assessed as stimulation of Ca2+ mobilization after 1 hr by FLIPR assay; type: functional, cell-based
[13] = target: T1, Metabotropic glutamate receptor 3; assay: Agonist activity at wild type human recombinant mGlu3 receptor expressed in AV12 cells assessed as stimulation of Ca2+ mobilization after 1 hr by FLIPR assay; type: functional, cell-based
[14] = target: Metabotropic glutamate receptor 3 (Homo sapiens, UniProt Q14832, D279E); assay: Agonist activity at human recombinant mGlu3 receptor D279E mutant expressed in AV12 cells assessed as stimulation of Ca2+ mobilization after 1 hr by FLIPR assay; type: functional, cell-based
Chain of Metabotropic glutamate receptor 3 (Homo sapiens, UniProt Q14832, D279E) (Q14832 23-879 D279E limits assumed): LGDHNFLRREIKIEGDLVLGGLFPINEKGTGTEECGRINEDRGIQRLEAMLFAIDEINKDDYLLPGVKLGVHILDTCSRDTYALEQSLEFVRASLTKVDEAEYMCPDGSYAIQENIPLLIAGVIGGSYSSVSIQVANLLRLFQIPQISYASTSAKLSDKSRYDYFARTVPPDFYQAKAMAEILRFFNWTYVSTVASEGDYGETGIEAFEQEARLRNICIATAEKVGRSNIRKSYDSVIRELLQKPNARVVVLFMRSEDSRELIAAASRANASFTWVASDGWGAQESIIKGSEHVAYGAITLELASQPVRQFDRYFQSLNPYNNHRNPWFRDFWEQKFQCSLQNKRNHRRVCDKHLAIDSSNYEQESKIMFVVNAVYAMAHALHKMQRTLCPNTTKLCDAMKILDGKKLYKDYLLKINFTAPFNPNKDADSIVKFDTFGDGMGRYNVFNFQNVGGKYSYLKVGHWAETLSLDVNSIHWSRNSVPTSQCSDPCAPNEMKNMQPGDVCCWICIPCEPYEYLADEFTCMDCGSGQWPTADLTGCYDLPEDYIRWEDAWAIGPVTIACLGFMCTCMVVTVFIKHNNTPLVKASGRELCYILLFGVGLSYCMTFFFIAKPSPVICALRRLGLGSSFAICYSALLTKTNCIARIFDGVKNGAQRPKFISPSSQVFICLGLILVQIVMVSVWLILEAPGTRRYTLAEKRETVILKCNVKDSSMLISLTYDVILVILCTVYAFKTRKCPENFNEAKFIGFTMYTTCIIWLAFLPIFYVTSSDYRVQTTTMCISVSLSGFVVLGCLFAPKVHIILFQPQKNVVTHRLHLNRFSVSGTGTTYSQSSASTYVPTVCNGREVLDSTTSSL

T1 sequence (Q14832 whole entry): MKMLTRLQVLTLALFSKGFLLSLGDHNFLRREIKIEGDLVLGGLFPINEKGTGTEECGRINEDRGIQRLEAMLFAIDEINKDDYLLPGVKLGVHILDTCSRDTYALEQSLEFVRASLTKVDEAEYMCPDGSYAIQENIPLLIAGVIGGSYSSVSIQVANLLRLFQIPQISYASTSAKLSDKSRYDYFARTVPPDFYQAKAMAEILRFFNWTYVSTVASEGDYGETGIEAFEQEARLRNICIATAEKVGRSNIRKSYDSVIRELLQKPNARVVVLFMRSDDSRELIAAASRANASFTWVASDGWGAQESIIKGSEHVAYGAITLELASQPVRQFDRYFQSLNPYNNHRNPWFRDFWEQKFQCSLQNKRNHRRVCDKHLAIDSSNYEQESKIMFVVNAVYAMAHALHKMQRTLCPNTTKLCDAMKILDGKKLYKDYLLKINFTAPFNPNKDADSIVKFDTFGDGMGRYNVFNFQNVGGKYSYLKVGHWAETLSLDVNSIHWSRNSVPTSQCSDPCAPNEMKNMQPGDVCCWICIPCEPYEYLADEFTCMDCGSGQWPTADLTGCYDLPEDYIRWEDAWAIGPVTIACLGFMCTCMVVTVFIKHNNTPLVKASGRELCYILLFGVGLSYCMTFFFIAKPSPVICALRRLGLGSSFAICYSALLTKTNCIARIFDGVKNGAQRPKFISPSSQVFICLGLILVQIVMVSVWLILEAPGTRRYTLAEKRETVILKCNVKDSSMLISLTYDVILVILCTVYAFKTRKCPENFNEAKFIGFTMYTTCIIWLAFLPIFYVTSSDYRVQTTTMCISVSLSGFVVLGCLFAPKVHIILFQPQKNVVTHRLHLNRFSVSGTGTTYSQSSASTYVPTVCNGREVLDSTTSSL
T2 sequence (Q14416 whole entry): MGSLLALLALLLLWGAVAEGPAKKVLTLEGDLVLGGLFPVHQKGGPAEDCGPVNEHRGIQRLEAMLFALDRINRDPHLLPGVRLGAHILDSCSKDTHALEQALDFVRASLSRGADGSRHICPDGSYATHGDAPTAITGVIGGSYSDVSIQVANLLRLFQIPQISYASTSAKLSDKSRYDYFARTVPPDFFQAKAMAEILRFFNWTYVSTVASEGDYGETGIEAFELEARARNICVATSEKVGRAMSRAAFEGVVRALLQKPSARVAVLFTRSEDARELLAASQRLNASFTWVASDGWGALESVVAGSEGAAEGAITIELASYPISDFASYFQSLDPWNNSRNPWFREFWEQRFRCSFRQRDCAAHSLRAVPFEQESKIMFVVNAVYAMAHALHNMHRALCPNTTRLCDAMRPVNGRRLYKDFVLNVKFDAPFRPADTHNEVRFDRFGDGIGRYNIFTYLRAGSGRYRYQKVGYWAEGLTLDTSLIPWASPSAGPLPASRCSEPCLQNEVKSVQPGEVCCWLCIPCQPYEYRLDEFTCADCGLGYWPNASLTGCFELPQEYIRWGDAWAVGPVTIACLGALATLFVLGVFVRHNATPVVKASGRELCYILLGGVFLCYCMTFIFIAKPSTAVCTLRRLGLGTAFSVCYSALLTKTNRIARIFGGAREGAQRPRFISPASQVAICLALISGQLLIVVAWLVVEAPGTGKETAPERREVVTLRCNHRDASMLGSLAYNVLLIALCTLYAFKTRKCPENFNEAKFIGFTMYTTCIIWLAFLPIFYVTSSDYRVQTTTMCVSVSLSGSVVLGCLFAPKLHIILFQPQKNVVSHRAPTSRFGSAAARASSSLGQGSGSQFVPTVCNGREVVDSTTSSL
Chain of Metabotropic glutamate receptor 3 (Homo sapiens, UniProt Q14832, Q306L) (Q14832 23-879 Q306L limits assumed): as the sequence (Q14832 23-879 D279E limits assumed) above, with E257D, Q284L counted along it
Chain of Metabotropic glutamate receptor 3 (Homo sapiens, UniProt Q14832, D279E/Q306L) (Q14832 23-879 D279E/Q306L limits assumed): as the sequence (Q14832 23-879 D279E limits assumed) above, with Q284L counted along it

| SMILES | pKi [1] | pIC50 [2] | pKi [3] | pEC50 [4] | pIC50 [5] | pEC50 [6] | pIC50 [7] | pEC50 [8] | pIC50 [9] | pEC50 [10] | pEC50 [11] | pEC50 [12] | pEC50 [13] | pEC50 [14] |
| --- | --- | --- | --- | --- | --- | --- | --- | --- | --- | --- | --- | --- | --- | --- |
| N[C@@]1(C(=O)O)C[C@@H](Sc2ccccc2)[C@H]2[C@H](C(=O)O)[C@H]21 | 6.86 | < 4.90 | 6.38 | < 4.60 | 5.97 | < 4.90 | 5.11 | < 4.60 |  |  |  |  |  |  |
| N[C@@]1(C(=O)O)C[C@H](Sc2ccccc2)[C@H]2[C@H](C(=O)O)[C@H]21 | 6.57 | < 4.90 | 5.91 | < 5.30 |  | < 4.60 | 5.17 | < 4.60 | 4.82 |  |  |  |  |  |
| N[C@@]1(C(=O)O)C[C@@H](Sc2nnc(C(F)(F)F)[nH]2)[C@H]2[C@H](C(=O)O)[C@H]21 | 7.25 |  |  | 7.09 | 6.28 |  |  | 7.10 |  |  |  |  |  |  |
| N[C@@]1(C(=O)O)C[C@@H](Sc2nnc(C(F)F)[nH]2)[C@H]2[C@H](C(=O)O)[C@H]21 | 7.20 |  | 7.02 | < 4.60 | 6.34 | 7.27 | 6.81 | 7.11 |  | 7.93 |  |  |  |  |
| N[C@@]1(C(=O)O)C[C@@H](Sc2c[nH]nn2)[C@H]2[C@H](C(=O)O)[C@H]21 | 6.59 |  | 6.85 | < 4.60 | 5.62 |  | 5.26 | 6.63 |  | 7.91 |  |  |  |  |
| N[C@@]1(C(=O)O)C[C@H](Sc2n[nH]c(C(F)(F)F)n2)[C@H]2[C@H](C(=O)O)[C@H]21 | 7.37 |  |  | < 4.60 |  |  | 6.20 | 7.52 |  |  |  |  |  |  |
| CC(C)c1nc(S[C@H]2C[C@@](N)(C(=O)O)[C@@H]3[C@@H](C(=O)O)[C@@H]32)n[nH]1 | 7.08 |  | 6.47 | < 4.60 |  | 6.62 | 5.63 | 7.11 |  | 7.13 |  |  |  |  |
| N[C@@]1(C(=O)O)C[C@H](Sc2c[nH]nn2)[C@H]2[C@H](C(=O)O)[C@H]21 | 7.19 |  | 6.95 | < 4.60 |  | 7.72 | 5.55 | 7.03 |  | 8.28 |  |  |  |  |
| N[C@@]1(C(=O)O)CC[C@H]2[C@H](C(=O)O)[C@H]21 | 6.97 |  | 7.14 | 6.85 |  | 7.46 |  | 7.55 |  | 8.15 |  |  |  |  |
| N[C@@H](CCC(=O)O)C(=O)O [GLUTAMIC ACID] |  |  |  |  |  |  |  |  |  |  | 5.83 | 5.29 | 6.00 | 5.38 |

Second part, the molecule after the results:

| pKi [1] | pIC50 [2] | pKi [3] | pEC50 [4] | pIC50 [5] | pEC50 [6] | pIC50 [7] | pEC50 [8] | pIC50 [9] | pEC50 [10] | pEC50 [11] | pEC50 [12] | pEC50 [13] | pEC50 [14] | SMILES |
| --- | --- | --- | --- | --- | --- | --- | --- | --- | --- | --- | --- | --- | --- | --- |
| 7.20 |  | 6.92 | 6.98 |  | 7.40 |  | 6.99 |  | 7.98 |  |  |  |  | Cc1nnc(S[C@@H]2C[C@@](N)(C(=O)O)[C@@H]3[C@@H](C(=O)O)[C@@H]32)[nH]1 |
| 7.23 |  | 7.17 | < 4.60 |  | 7.89 | 7.02 | 7.13 |  | 8.35 |  |  |  |  | Nc1nnc(S[C@@H]2C[C@@](N)(C(=O)O)[C@@H]3[C@@H](C(=O)O)[C@@H]32)[nH]1 |
| 6.80 |  | 6.58 | < 4.60 | 6.07 | 7.06 | < 4.90 | 6.55 |  | 7.78 |  |  |  |  | CC(C)c1nnc(S[C@@H]2C[C@@](N)(C(=O)O)[C@@H]3[C@@H](C(=O)O)[C@@H]32)[nH]1 |
| 6.90 |  | 7.22 | < 4.60 | 5.37 |  | 5.51 | 6.64 |  | 7.95 |  |  |  |  | N[C@@]1(C(=O)O)C[C@H](Sc2nnc[nH]2)[C@H]2[C@H](C(=O)O)[C@H]21 |
| 7.10 |  | 6.77 | < 4.60 |  | 6.84 | 5.44 | 7.02 |  | 7.35 |  |  |  |  | Cc1nnc(S[C@H]2C[C@@](N)(C(=O)O)[C@@H]3[C@@H](C(=O)O)[C@@H]32)[nH]1 |
| 7.24 |  | 7.87 | < 4.60 |  | 8.20 | 6.61 | 7.56 |  | 9.24 |  |  |  |  | N[C@@]1(C(=O)O)C[C@H](Sc2nnc(C(F)F)[nH]2)[C@H]2[C@H](C(=O)O)[C@H]21 |
| 7.16 |  | 7.56 | < 4.60 |  | 7.70 | 5.41 | 6.95 |  | 8.19 |  |  |  |  | Nc1nnc(S[C@H]2C[C@@](N)(C(=O)O)[C@@H]3[C@@H](C(=O)O)[C@@H]32)[nH]1 |
